Compounds with a hit are over-represented: about 3.9% of the library has one in this group of screens.
CRFBP-R2 agonist – agonists of CRF-BP/CRF-R2 complex, primary screen, cell-based, HEK293, calcium dye fluorescence, uHTS. 0.46% of 350,000 active. calcium dye fluorescence (FLIPR); percent of saturating CRF peptide response. activation, % at 13.2 µM. CRF-binding protein / CRF receptor 2 complex (human);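 active = activation of at least 50%, plus an integration ratio under a set limit after plate pattern correction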;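 also: plate controls were neutral control wells without compound for no effect and CRF at EC100 for full effect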
TAAR1 ag – human TAAR1 agonists, primary screen, Fluo-8 calcium fluorescence, CHO RD-HGA16 cells | Trace amine-associated receptor 1 (Homo sapiens), Q96RJ0 | vehicle wells 0%, saturating PEA agonist 100% | activation, % at 3 µM | 0.99% of 360,000 active;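 active = activation above the mean activation of all test compounds in the run plus 3 SD, cut at about 38% in these data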
Target sequence (Q96RJ0 whole entry, looked up): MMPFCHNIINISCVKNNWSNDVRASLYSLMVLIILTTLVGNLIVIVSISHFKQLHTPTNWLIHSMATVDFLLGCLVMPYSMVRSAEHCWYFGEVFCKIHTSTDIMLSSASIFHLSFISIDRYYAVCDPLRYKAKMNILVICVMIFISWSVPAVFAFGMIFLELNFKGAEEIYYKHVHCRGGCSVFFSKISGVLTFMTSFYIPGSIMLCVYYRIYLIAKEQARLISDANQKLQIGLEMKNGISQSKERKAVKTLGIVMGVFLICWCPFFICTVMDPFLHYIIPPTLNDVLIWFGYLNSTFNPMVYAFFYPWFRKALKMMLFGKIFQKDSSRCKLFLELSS
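Signal – calcium-sensitive Fluo-8 signal, excitation 470-495, emission 515-575 nm · System – RD-HGA16 (CHO) cells co-expressing Gα16 and hTAAR1 · Incubation – 17-24 h seeding, 75 min 37 °C dye, 30 min RT · Compound dosing – 3 µM single concentration · Repeats – no replicates (n 1)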
TMEM16A inh – TMEM16A chloride channel inhibitors, primary screen, cell-based, HTS; HEK293 TMEM16A/YFP iodide influx fluorescence, ionomycin; normalized B-score (activity score, 25-100; higher = stronger inhibition) at 10 µM; 1.2% of 310,000 active;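 active = ratio plate-corrected score three or more library SD toward inhibition, starting fluorescence score within five deviations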;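 also: score derived from kinetic fluorescence span divided by baseline fluorescence per well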
TMEM16A act – TMEM16A chloride channel activators or potentiators, primary screen, cell-based, HTS; Anoctamin-1 (Mus musculus), Q8BHY3; B-score at 10 µM; 0.3% of 340,000 active; AID 623877, 2012; HEK293 TMEM16A/YFP-H148Q/I152L, iodide quench fluorescence; stronger effect = lower value;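 active = fluorescence-ratio B-score plate-corrected deviation score at least 3 library SD below zero, with starting fluorescence score within 5 deviations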;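 also: channel opened by trigger with iodide after compound preincubation; score built on the fluorescence ratio of max minus min over baseline; more negative score means more quench and so TMEM16A activation or potentiation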
CRFBP-R2 block – antagonists of CRF-BP/CRF-R2 complex, primary screen, cell-based, HEK293, calcium dye fluorescence, uHTS. CRF-induced calcium fluorescence. inhibition, % at 11.8 µM. 0.59% of 350,000 active. AID 588475, 2011;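 active = inhibition of the ligand-induced calcium signal above about 50% at the single tested concentration, limit read from the data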
TAAR1 antag – human TAAR1 antagonists, primary screen, Fluo-8 calcium fluorescence, CHO RD-HGA16 cells | antagonist | inhibition, % at 3 µM | AID 624466, 2012 | Trace amine-associated receptor 1 (Homo sapiens), Q96RJ0 | 1.5% of 360,000 active;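 active = inhibition above a per-plate cutoff, the mean inhibition of test compounds on that plate plus 3 SD, cut at about 49% in these data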;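 also: 0% = DMSO plus EC80 beta-PEA response and 100% = DMSO alone without agonist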
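Assay system: RD-HGA16 CHO cells with stable hTAAR1 and Gα16 / Reagent: EC80 β-phenethylamine stimulus / Doses: 3 µM, single point / Timing: dye loading 75 min at 37 °C, then 30 min room temperature / Measured by: Fluo-8 intracellular calcium dye fluorescence, real-time kinetic reads / Controls: vehicle wells and EC80 agonist wells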
TMEM16A reconf – TMEM16A chloride channel inhibitors, confirmation, cell-based, re-confirmation; shares compounds with TMEM16A inh; HEK293 TMEM16A/YFP-H148Q, iodide quench fluorescence; ionomycin added to raise cell calcium; inhibition, % at 10 µM; 39% of 2,300 active; AID 652189, 2013;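 active = mean duplicate percent inhibition, scaled so buffer wells are 0 and the reference blocker 100, over three buffer SD above buffer mean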
TMEM16A Ca cntr – calcium mobilization in TMEM16A/YFP HEK293 cells, confirmation, counter-screen for TMEM16A inhibitor project | calcium response (% of ionomycin), % at 10 µM | shares compounds with TMEM16A inh | 2% of 2,300 active | Fluo4 calcium mobilization | AID 652231, 2013;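 active = duplicate-averaged calcium signal over 20% of the ionomycin maximum, relative to buffer baseline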;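 also: each well's signal is peak minus trough fluorescence divided by its pre-addition baseline; 0% = buffer wells and 100% = ionomycin wells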
Parental YFP cnt – iodide YFP quench changes in parental YFP-HEK293, counter-screen for TMEM16A inhibitor project, cell-based; shares compounds with TMEM16A inh; ionomycin; YFP ratio F(max-min)/F0 at 10 µM; 2,300 tested, under 10 active; AID 652233, 2013;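 active = yellow fluorescent protein signal ratio exceeding the buffer control mean by over 5 SD of those controls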;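 also: ratio is mean of duplicate wells from kinetic YFP trace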
ClC-1 rat inh – ClC-1 chloride channel inhibition, selectivity assay for TMEM16A inhibitor project, cell-based, voltage-dependent ClC-1 | shares compounds with TMEM16A inh | CHO ClC-1-YFP, iodide influx fluorescence quench; iodide control reads 0, buffer control 100 | ratio percent, % at 10 µM | 2,300 tested, under 10 active | AID 652236, 2013;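 active = duplicate-mean ratio percent above the mean of iodide-only control wells, which defines zero, plus 5 of their SD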;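 also: higher percent means stronger block of ClC-1 iodide influx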
An asterisk follows results filed as active; i = inactive; . = not tested or not shown.

SMILES | CRFBP-R2 agonist | TAAR1 ag | TMEM16A inh | TMEM16A act | CRFBP-R2 block | TAAR1 antag | TMEM16A reconf | TMEM16A Ca cntr | Parental YFP cnt | ClC-1 rat inh
Clc1ccc(NC2=NCCC2)cc1Cl | 1 | 11 | i | i | -3 | -18 | i | i | -1.2 | -8
O=S(=O)(Nc1nnc(-c2ccccc2)s1)c1ccc(Cl)cc1 | -3 | 0 | 100* | i | 26 | -1 | 38%* | i | -0.9 | -18
COC(=O)C[C@@H]1C=C[C@@H](NC(=O)c2ccccc2F)[C@@H](CO)O1 | . | 1 | . | . | . | 4 | . | . | . | .
COc1ccc2oc(C(=O)N3CCN(S(=O)(=O)c4c(C)c(C)cc(C)c4C)CC3)c(C)c2c1 | 3 | 8 | . | i | -12 | 17 | . | . | . | .
CCc1ccc(S(=O)(=O)NCCc2csc(-c3ccccc3)n2)s1 | -1 | 7 | 100* | i | -17 | 34 | i | i | -1.1 | -26
CCc1ccc(NC(=S)N2CCCC(C(F)(F)F)C2)cc1 (stereo not given) | -1 | -1 | i | i | -3 | 8 | . | . | . | .
CC(=O)c1c(C)cc(C)c(CSc2ccccn2)c1C | 0 | 1 | i | i | 1 | -6 | . | . | . | .
Fc1ccc(NC(=S)Nc2ccc(Cl)cc2Cl)cc1 | -2 | 7 | 100* | . | 0 | 23 | 20%* | i | -1.1 | -10
O=C(Nc1ccccc1N1CCOCC1)c1ccccc1NS(=O)(=O)c1ccc(F)c(F)c1 | 33 | 8 | 100* | i | 15 | 27 | 31%* | i | -1 | -9
COC(=O)c1ccc2nc(-c3ccccc3)c(Cc3cccc(Cl)c3)n2c1 | . | 6 | . | . | . | -3 | . | . | . | .
O=C(Nc1cccnc1)c1ccc(Cl)c(S(=O)(=O)N2CCCCCC2)c1 | -2 | 22 | 25* | i | -28 | 38 | 30%* | i | -1.1 | -14
COc1ccc(C(=O)NC(C)CCc2ccccc2)c(O)c1 (stereo not given) | -2 | 0 | i | i | 29 | -7 | . | . | . | .
O=C(c1ccccc1NS(=O)(=O)c1ccc(F)cc1)N1CCCCC1 | 2 | 0 | i | i | -22 | -1 | . | . | . | .
CCCCCCCn1c(=O)c(C(=O)OC)c(N)c2ccccc21 | 0 | 22 | 25* | i | -24 | 14 | 43%* | i | -0.87 | -25
COc1cccc(-c2nn(-c3ccccc3)cc2C(=O)n2nnc3ccccc32)c1 | -1 | 6 | i | i | -7 | 12 | . | . | . | .
COc1ccc(NC2CCCN(C(=O)CCC(=O)c3ccc(F)cc3)C2)cc1 (stereo not given) | -3 | 7 | i | i | -12 | 9 | . | . | . | .
O=C1CC(N2CCN(c3ccc(F)cc3)CC2)C(=O)N1c1ccc2c(c1)OCO2 (stereo not given) | 0 | 4 | i | i | 13 | 12 | . | . | . | .
CNC(=O)CSc1nnc(C2CC2)n1-c1ccccc1 | -1 | 4 | i | i | 11 | -14 | . | . | . | .
COc1ccc(N/C(=C2\CCCC2=O)C2CCCCC2)cc1 | 1 | 14 | i | i | -1 | -3 | i | i | -1 | -15
COc1c(OC(C)=O)c(=O)n2c3ccccc3c3ccnc1c32 | -1 | 1 | i | i | 10 | 1 | . | . | . | .
CC(=O)Nc1ccc(CN2C(=O)C(C)(C)ON=C2c2ccc(NC(C)=O)cc2)cc1 | . | 1 | . | . | . | -7 | . | . | . | .
CCn1c(SCC(=O)c2cccs2)nnc1-c1cccs1 | 5 | 7 | i | i | -12 | 9 | . | . | . | .
CCOc1ccc(S(=O)(=O)n2c(C)nc3ccccc32)cc1 | 1 | 2 | i | i | -4 | -15 | . | . | . | .
COc1ccc(-c2nc3cc(NC(=O)Cc4ccc(OC)c(OC)c4)ccc3o2)cc1 | -1 | 12 | 100* | i | 1 | 35 | i | i | -0.95 | -8
CC(C)C(=O)c1cc2c(cc1NC(=O)c1ccccc1)OCCO2 | -2 | 1 | 100* | i | -37 | 0 | i | i | -1.3 | -12
SMILES | CRFBP-R2 agonist | TAAR1 ag | TMEM16A inh | TMEM16A act | CRFBP-R2 block | TAAR1 antag | TMEM16A reconf | TMEM16A Ca cntr | Parental YFP cnt | ClC-1 rat inh
O=C(NCCn1cc(SCc2ccccc2)c2ccccc21)c1ccccc1F | -2 | 1 | 25* | i | 17 | 64* | i | i | -1.2 | -10
Cc1nc2ccc(F)cc2cc1C(=O)NC(C)C | 1 | . | 100* | i | -2 | . | i | i | -1 | -9
COc1cc(/C=N/NS(=O)(=O)c2ccc(C)c([N+](=O)[O-])c2)cc([N+](=O)[O-])c1O | -1 | 4 | i | i | -4 | -8 | . | . | . | .
CC1Cc2cc(-c3csc(NC(=O)Cc4cccs4)n3)ccc2N1S(C)(=O)=O (stereo not given) | 6 | 17 | 25* | i | -21 | 61* | 22%* | i | -1.4 | -4
COc1ccccc1N1CCN(S(=O)(=O)CCNC(=O)c2ccc(Br)o2)CC1 | -1 | 4 | i | i | 0 | -11 | . | . | . | .
Cc1cc(F)ccc1C(O)c1ncc(-c2ccccc2C(F)(F)F)[nH]1 (stereo not given) | . | 8 | . | . | . | -17 | . | . | . | .
CCOC(=O)c1c(-c2ccccc2)csc1NC(=O)C1CCCO1 (stereo not given) | -1 | 27 | i | i | 0 | 18 | . | . | . | .
C/C(=N\O)c1ccc(N2C(=O)C3CC=C(Cl)CC3C2=O)cc1 (stereo not given) | 0 | 7 | i | i | -9 | 6 | . | . | . | .

Assay outcomes as filed in PubChem BioAssay.
